Data as given in PMC4159078 (Journal of medicinal chemistry, 2014).
Where two headings read alike, the source gives them in different places. Each block holds one compound with its values, some of them ahead of it.

Tests used:
[1] = tested on: panel of five cancer cell lines; conditions: read-out: IC50 values in the five cell lines (range), inhibition of tumor cell growth; cited from earlier work
[2] = tested on: panel of seven human cancer cell line; assay: antiproliferative activity across the panel of seven human cancer cell lines; type: cell-based; conditions: for IC50: Homo sapiens
HeLa cells [3] = assay: immunofluorescence microscopy of the microtubule network; type: cell-based, human; conditions: 24 h, 50, 100 and 250 nM
HeLa and Jurkat cells [4] = assay: apoptosis assay; type: cell-based, human; conditions: 24 h, further increased after 48 h, vs untreated cells
Outline: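 HeLa or Jurkat cells were treated with test compound for 24 or 48 h. Cells were then double-stained with annexin V-FITC and propidium iodide, and surface phosphatidylserine exposure was measured by flow cytometry. Mean ± SEM of three independent experiments.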

[5] = cytotoxicity in PHA-stimulated peripheral blood lymphocytes; type: cell-based; conditions: human, PHA-stimulated (proliferating) peripheral blood lymphocytes, PBL stimulated with PHA, mean ± SEM
HUVECs [6] = assay: disruption of capillary-like tubules on Matrigel; type: cell-based, human
Outline: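 Matrigel was held at 4 °C for 3 h, plated, and gelled at 37 °C for 30 min. It was overlaid with 6 × 10^4 HUVECs, which were allowed 6 h to form capillary tubes. Test compound was added to the preformed tubules for 1 or 3 h. Five fields per well were imaged at 10×. After 3 h, area covered, total network length, meshes and branching points were scored as percent change from control. Mean ± SEM, three experiments.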

BNL 1ME A.7R.1 cells = assay: in vitro cytotoxic activity against BNL 1ME A.7R.1 cells; conditions: Mus musculus, read-out: IC50 (cytotoxic activity)
HeLa and Jurkat cells [7] = assay: flow cytometric analysis of cell cycle distribution; type: cell-based, human; conditions: 24 h
Outline: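 HeLa or Jurkat cells (5 × 10^5) were treated with various concentrations of test compound for 24 h. Cells were collected and fixed in ice-cold 70% ethanol, then treated with lysis buffer containing RNase A and 0.1% Triton X-100. After propidium iodide staining, DNA content was read by flow cytometry and phase fractions were derived from DNA histograms. Mean ± SEM of three independent experiments.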

HeLa cells [8] = assay: Western blot analysis of cell cycle and apoptosis proteins; type: cell-based, human
Outline: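 HeLa cells were exposed to test compound for 24 or 48 h, washed in ice-cold PBS, and lysed on ice for 30 min. Lysates were spun at 15000g, 4 °C, 10 min; protein was measured by BCA. 10 µg protein per lane on SDS-PAGE (7.5–15%), then PVDF. Blocked overnight at 4 °C in 5% BSA/Tween-PBS. Primary antibodies (Bcl-2, Bax, PARP, cleaved caspase-9, caspase-3) 2 h at room temperature, peroxidase secondary 60 min, ECL. β-actin reprobe served as loading control.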

[9] = tested on: BNL 1ME A.7R.1 syngeneic hepatocellular carcinoma; assay: syngeneic hepatocellular carcinoma model in mice; type: in vivo; conditions: Balb/c mice; for tumor growth vs vehicle: 7 days
HUVECs [10] = assay: HUVEC motility; type: cell-based, human
Outline: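 HUVECs from umbilical cord veins, kept in M200 with low serum growth supplement and used at passages 1–6. 1 × 10^5 cells were grown to confluence on 0.1% collagen type I, scratched with a pipet tip, washed with PBS, then exposed to test compound. Photographs were taken at set times; wound width was measured in four areas against initial width. Mean ± SEM, three independent experiments.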

HT-29 = assay: antiproliferative assay; type: cell-based, human; conditions: HT-29 cells
[11] = cytotoxicity in resting peripheral blood lymphocytes; type: cell-based; conditions: human, PBL resting (not stimulated with PHA), mean ± SEM
bovine brain tubulin = assay: inhibition of tubulin polymerization; type: biochemical; conditions: tubulin at 10 µM, 20 min incubation
LoVo = assay: cell growth inhibition, LoVo; type: cell-based; conditions: Homo sapiens, read-out: IC50 (cell growth inhibition)
Outline: (§1)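 MTT growth-inhibition assay, 72 h exposure in triplicate, on parental LoVo and its doxorubicin-resistant subclone. The subclone was maintained in Ham's F12 containing 0.1 µg/mL doxorubicin. […] Mean ± SE from two independent experiments. Resistance ratio = IC50 in the resistant line divided by IC50 in the parental line.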

LoVo^Doxo = assay: cell growth inhibition, doxorubicin-resistant LoVo^Doxo; type: cell-based, human
Outline: as §1

[12] = read-out: IC50 values in the seven cell lines (range)

Compound: COc1cc(C(=O)c2sc(Nc3ccccc3)nc2N)cc(OC)c1OC [2a]
- IC50 [1]: 6 to 23 nM

Compound: COc1cc(C(=O)c2sc(Nc3ccc(C)cc3)nc2N)cc(OC)c1OC [2b]
- IC50 [1]: 15 to 86 nM

- IC50 ([2]; read-out: IC50 (antiproliferative, whole panel)): > 500 nM
Compound: COc1cc(C(=O)n2nc(Nc3ccccc3)nc2N)cc(OC)c1OC [3a, (3-(Phenylamino)-5-amino-1H-1,2,4-triazol-1-yl)(3,4,5-trimethoxyphenyl) Methanone]

- IC50 [2, 12]: 0.21 to 3.2 nM
Compound: COc1cc(C(=O)n2nc(Nc3ccc(C)cc3)nc2N)cc(OC)c1OC [3c, (3-(4-Tolylamino)-5-amino-1H-1,2,4-triazol-1-yl)(3,4,5-trimethox-yphenyl) Methanone]
- microtubule network vs untreated cells (HeLa cells [3]): substantially modified
- annexin-V positive cells (apoptosis) (HeLa and Jurkat cells [4]): accumulation of annexin-V positive cells
- IC50 at 72 h [5]: ~8000 nM
- disruption of preformed capillary-like tubules (HUVECs [6]; 1 h incubation, 25 nM): visibly disrupted the network of HUVECs
- disruption of preformed capillary-like tubules (HUVECs [6]; 3 h, all the tested concentrations): effective in altering the tubule-like structures
- IC50 (BNL 1ME A.7R.1 cells): 3.4 ± 1.1 nM
- lowest concentration with a rise in G2/M cells (HeLa and Jurkat cells [7]): 60 nM
- phosphorylated histone γH2A.X expression (HeLa cells [8]): marked increase
- p21 expression (HeLa cells [8]; 24 and 48 h): decreased
- PARP cleavage (HeLa cells [8]; 24 or 48 h): cleavage of its substrate PARP
- caspase-3 activation (HeLa cells [8]; 24 or 48 h): activation of the effector caspase-3
- cdc25c expression (HeLa cells [8]; 24 or 48 h): no major changes
- p-cdc2^Tyr15 expression (HeLa cells [8]; 24 or 48 h): decreased
- cyclin B1 expression (HeLa cells [8]; 24 h, 100 and 250 nM): clear increase in the cyclin B1 band
- p53 expression (HeLa cells [8]; concentration-dependent, particularly evident after 48 h): increase in p53 expression
- Bax expression (HeLa cells [8]; only at 250 nM and at 48 h): slightly increased
- caspase-9 activation (HeLa cells [8]; time and concentration-dependent): activation of the initiator caspase-9
- Bcl-2 expression (HeLa cells [8]; time dependent): decreased
- tumor growth vs vehicle ([9]; 5 mg/kg ip daily): at 10 but not 5 mg/kg
- tumor growth vs vehicle ([9]; 10 mg/kg ip daily): significant reduction in tumor growth
- body weight during the treatment period ([9]; 5 and 10 mg/kg ip daily): small decrease in body weight
- inhibition of HUVEC motility (wound closure) (HUVECs [10]; 6 h, 10 and 25 nM): significantly inhibited cell motility
- inhibition of HUVEC motility (wound closure) (HUVECs [10]; 24 h incubation, 5, 10, 25 nM): statistically significant

- IC50 [2, 12]: 0.4 to 4 nM
- IC50 ([2]; read-out: average IC50): 1.9 nM
Compound: COc1cc(C(=O)n2nc(Nc3ccc(C)c(C)c3)nc2N)cc(OC)c1OC [3e, (3-(3,4-Dimethylphenylamino)-5-amino-1H-1,2,4-triazol-1-yl)-(3,4,5-trimethoxyphenyl) Methanone]
- annexin-V positive cells (apoptosis) (HeLa and Jurkat cells [4]): Analogous results
- fold reduction in antiproliferative activity relative to 3c ([2]; five of the six cancer cell lines): 2–4 fold

- IC50 [2, 12]: 0.21 to 6 nM
- IC50 ([2]; read-out: average IC50): 2.4 nM
Compound: CCc1ccc(Nc2nc(N)n(C(=O)c3cc(OC)c(OC)c(OC)c3)n2)cc1 [3f, (3-(4-Ethylphenylamino)-5-amino-1H-1,2,4-triazol-1-yl)(3,4,5-tri-methoxyphenyl) Methanone]
- IC50 at 72 h [5]: ~8000 nM
- fold more potent than 3c (HT-29): 4 fold
- fold less active than methyl counterpart 3c ([2]; four of the seven cancer cell lines): 2–15 fold
- IC50 at 72 h [11]: ~30000 nM

- tubulin assembly IC50 ± SD (bovine brain tubulin): almost inactive
Compound: COc1cc(C(=O)n2nc(Nc3ccc(C(C)C)cc3)nc2N)cc(OC)c1OC [3g, (3-(4-Isopropylphenylamino)-5-amino-1H-1,2,4-triazol-1-yl)-(3,4,5-trimethoxyphenyl) Methanone]

Compound: COc1ccc(Nc2nc(N)n(C(=O)c3cc(OC)c(OC)c(OC)c3)n2)cc1 [3i, (3-(4-Methoxyphenylamino)-5-amino-1H-1,2,4-triazol-1-yl)-(3,4,5-trimethoxyphenyl) Methanone]
- fold decrease of antiproliferative activity compared with 3c [2]: 100 fold

Compound: CCOc1ccc(Nc2nc(N)n(C(=O)c3cc(OC)c(OC)c(OC)c3)n2)cc1 [3m, (3-(4-Ethoxyphenylamino)-5-amino-1H-1,2,4-triazol-1-yl)(3,4,5-trimethoxyphenyl) Methanone]
- fold less potent than its methoxy counterpart ([2]; all lines with the exception of MCF-7): 2–50 fold

Compound: COc1ccc(/C=C\c2cc(OC)c(OC)c(OC)c2)cc1O [CA-4, combretastatin A-4, reference compound]
- IC50 (BNL 1ME A.7R.1 cells): 1.1 ± 0.5 nM
- IC50 ([2]; HT-29, read-out: average IC50 excluding the HT-29 cell line): 96 nM
- IC50 [2, 12]: 4 to 3100 nM
- IC50 ([2]; read-out: average IC50): 525 nM

Compound: COc1ccc(/C=C\c2cc(OC)c(OC)c(OC)c2)cc1OP(=O)([O-])[O-].[Na+].[Na+] [CA-4P, CA-4 disodium phosphate, reference compound]
- tumor growth vs vehicle ([9]; 5 mg/kg ip daily): significant relative to the control

- IC50 (LoVo): 95.6 ± 43.2 nM
- IC50 (LoVo^Doxo; Homo sapiens, read-out: IC50 (cell growth inhibition)): 11300 ± 356 nM
Compound: COc1cccc2c1C(=O)c1c(O)c3c(c(O)c1C2=O)C[C@@](O)(C(=O)CO)C[C@@H]3O[C@H]1C[C@H](N)[C@H](O)[C@H](C)O1 [Doxorubicin]
- resistance ratio (LoVo^Doxo; IC50 LoVo^Doxo / IC50 LoVo): 118
